# High-throughput results from PubChem BioAssay.
# A selection: hits, their analogues and other compounds. The true share with any hit is near 2.7%.
# MC4R barr agon: activates human MC4R beta-arrestin recruitment | 360,000 tested, 0.98% active | activation, % at 8.9 µM | U2OS MC4R beta-arrestin complementation, luminescence; percent of melanotan II response, DMSO zero;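 active means activation above a per-plate cutoff, the mean activation of sample wells on that plate plus 3 SD, cut at about 8% in these data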
# Hep lipid drop: hepatic lipid droplet formation modulation. AML12 mouse hepatocytes, oleate lipid droplets, BODIPY imaging. inhibition, % at 6.5 µM. 240,000 tested, 0.4% active. AID 1656;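 active means lipid droplet intensity inhibited by at least 50%, with more than 500 cells counted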
#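 Assay system: AML12 mouse liver cells | Compound dosing: One dose, 6.5 µM compound | Read-out basis: Droplet intensity reduction, % inhibition | Measured by: Fluorescence imaging, 20x objective, two fields per well | Schedule: Overnight treatment with compound plus oleate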
# PREPL inh: inhibits the human prolyl oligopeptidase-like enzyme | Q4J6C6 | recombinant PREPL, fluorescence polarization activity-based probe | inhibition, % at 5.96 µM | 320,000 tested, 0.68% active | AID 2751;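 further: 0% = enzyme with DMSO and 100% = wells lacking enzyme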
# m5-HT2A agonist: mouse HTR2A agonism via beta-arrestin recruitment. CHO-K1 mHTR2A beta-arrestin complementation, luminescence; percent of 30 µM serotonin response. activation, % at 7.6 µM. 360,000 tested, 0.66% active. AID 624169;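 active means activation above a run cutoff, the mean activation of all tested compounds plus 3 SD, cut at about 14% in these data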;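 further: 0% = plate median of compound wells and 100% = 30 µM serotonin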
# Target sequence (P35363 whole entry, looked up): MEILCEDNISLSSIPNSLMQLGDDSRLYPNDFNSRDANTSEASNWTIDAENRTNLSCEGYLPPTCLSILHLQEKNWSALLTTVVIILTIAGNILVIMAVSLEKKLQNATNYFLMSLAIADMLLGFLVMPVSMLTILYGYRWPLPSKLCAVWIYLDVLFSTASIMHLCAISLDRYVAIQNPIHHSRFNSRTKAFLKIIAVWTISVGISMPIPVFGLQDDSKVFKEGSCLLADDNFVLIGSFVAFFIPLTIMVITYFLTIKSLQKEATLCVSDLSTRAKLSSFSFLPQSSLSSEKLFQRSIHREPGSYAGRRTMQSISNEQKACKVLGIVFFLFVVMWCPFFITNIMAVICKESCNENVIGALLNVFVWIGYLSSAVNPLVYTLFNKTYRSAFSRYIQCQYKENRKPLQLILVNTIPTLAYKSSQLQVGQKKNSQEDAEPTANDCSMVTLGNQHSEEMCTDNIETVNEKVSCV
# NTR1 agonist: agonists of human neurotensin receptor NTR1; P30989; NTR1-U2OS beta-arrestin-GFP spot imaging, agonist mode; activation, % at 20 µM; 330,000 tested, 0.17% active;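 active means activation at or above 40% of the spot to cytoplasm intensity ratio, with at least 20 cells analyzed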;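 further: 0% = DMSO without peptide and 100% = 100 nM NTR1 peptide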
# MC4R antag cAMP: antagonists of human melanocortin 4 receptor (MC4R). P32245. MC4R-expressing cells, MTII-stimulated cAMP, LANCE TR-FRET. inhibition, % at 6.5 µM. 360,000 tested, 0.48% active. AID 540295;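 active means inhibition above its plate's cutoff, the mean of tested wells on that plate plus 3 SD, cut at about 29% in these data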;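 further: 0% = Melanotan II alone and 100% = Melanotan II plus saturating MCL0020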
#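 system = U2OS cells with stable human MC4R expression | also added = Melanotan II challenge after compound preincubation | dosing = one concentration, 6.5 µM nominal | incubation = compound 30 min, challenge 1 h, detection 1 h | measured by = TR-FRET with Eu-cAMP and labeled anti-cAMP, 671 nm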
# PREPL inh cf: human PREPL inhibition, confirmation; inhibition, % at 5.96 µM; recombinant PREPL, fluorescence polarization activity probe; shares compounds with PREPL inh; 2,000 tested, 67% active;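 further: 0% = protein with DMSO and 100% = wells lacking protein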
# Active calls of the source: *; / = not tested or not shown. Unless noted, no stated cut-off is given here; in the data, active means inhibition above about 43%; inactive means the rest.
SMILES,MC4R barr agon,Hep lipid drop,PREPL inh,m5-HT2A agonist,NTR1 agonist,MC4R antag cAMP,PREPL inh cf
COc1ccc(/C=C(\C#N)c2nc3ccccc3[nH]2)cc1O,-0.3,/,/,-3.5,1.0,-14.2,/
O=C(NCc1ccco1)c1ccc(Br)c(S(=O)(=O)N2CCCCC2)c1,-0.7,/,-6.1,3.9,0.4,4.2,/
CC(=O)N1CCN(c2ccc(NCc3ccc(F)cc3)cc2)CC1,-0.3,/,66.8*,-1.5,-0.5,6.7,39.2
CC1(C)N=C(N)N=C(N)N1c1ccc(Oc2ccc(Cl)cc2)c(Cl)c1,-0.7,-86.1,55.0*,-8.8,-0.6,3.1,52.4*
C[C@@H]1CN([C@@H](C)CO)C(=O)Cc2cc(NC(=O)Nc3cccc4ccccc34)ccc2O[C@@H]1CN(C)Cc1ccc(C(F)(F)F)cc1,-0.8,/,29.9,-11.6,3.1,-3.1,/
CC(C)(C)c1ccc(NNC(=O)C2CCC2)cc1,-1.6,1.6,4.1,4.0,-1.3,14.0,/
Cc1ccc2nc(-c3ccc(NC(=S)NC(=O)CC(C)C)cc3)sc2c1,0.4,5.0,13.2,-1.1,0.1,1.7,/
COc1ccc(C2CC(c3cccc(OC)c3)n3nc(N)nc3N2)cc1 (configuration not stated),2.0,-21.1,45.7*,2.5,2.9,6.1,52.3*
Fc1ccc2[nH]c3c(N4CCN(c5ccccc5)CC4)ncnc3c2c1,3.9,-22.9,61.9*,1.5,41.3*,21.0,47.7*
Cn1c(SCc2ccc(Br)cc2)nc2c(c1=O)SCC2,-3.0,4.7,47.4*,-3.2,8.5,6.9,42.4
COc1ccc(OC)c(C2=NOC(C(=O)N3CCCc4ccccc43)C2)c1 (configuration not stated),-1.4,1.3,15.0,-4.9,-1.3,-0.2,/
O=[N+]([O-])c1ccccc1Nc1nc(-c2cccnc2)cs1,0.6,5.5,14.5,-0.4,2.3,-8.9,/
Cc1ccc2c(CN3CCC(C)CC3)cc(=O)oc2c1C,2.0,-9.7,/,2.7,5.5,10.1,/
CN(Cc1ccccc1)S(=O)(=O)c1cccc(C(=O)O)c1,-1.4,0.8,4.9,-2.0,1.1,15.4,/
Cc1ccc(-n2nc(C(=O)NN)c(C)c(C#N)c2=O)cc1Cl,-1.0,-4.2,65.8*,-1.8,0.8,1.6,34.5
C[C@H](CO)N1C[C@H](C)[C@H](CN(C)Cc2ccccc2)Oc2c(NC(=O)Nc3ccc(F)cc3)cccc2C1=O,-0.9,/,52.8*,2.5,8.4,-1.3,54.9*
Cc1nn(CC(=O)Nc2cccc(Cl)c2)c(=O)c2cc(-c3ccccc3)nn12,-3.2,-20.8,6.6,3.3,4.6,2.1,/
Cc1cc(C)c2c(N)c(-c3nc4ccccc4[nH]3)sc2n1,-1.6,/,77.8*,-6.4,0.8,8.3,2.2
COc1ccc(CNC(=O)CSc2nccn(-c3ccc(F)c(F)c3)c2=O)cc1,-3.1,/,0.3,1.0,1.4,3.1,/
CN(C)c1ccc(C(CNC(=O)COc2ccc(Cl)cc2)N2CCCC2)cc1 (configuration not stated),-1.1,-9.9,66.9*,-5.8,-0.4,2.8,52.8*
c1ccc(CN(CCN2CCOCC2)Cc2ccccc2)cc1,-0.7,/,/,-8.7,/,12.8,/
O=C1N=c2ccccc2=C1c1c(O)[nH]c2c(C(F)(F)F)cccc12,-0.6,-2.9,-4.2,-1.1,-1.0,3.6,/
COCCNc1nc(-c2ccccc2CO)c2sc(-c3ccccc3)cc2n1,-1.9,/,/,-6.2,/,-8.8,/
COCc1ccc(C(=O)NC2CCCN(Cc3ccccc3F)C2)o1 (configuration not stated),-3.5,-9.2,-1.7,0.2,0.1,10.3,/
Cc1onc(-c2c(F)cccc2Cl)c1C(=O)N(C)CCc1ccccn1,2.0,-0.1,12.1,-0.7,0.1,-2.2,/
SMILES,MC4R barr agon,Hep lipid drop,PREPL inh,m5-HT2A agonist,NTR1 agonist,MC4R antag cAMP,PREPL inh cf
COc1ccc(N2CCN(C(=O)c3ccc(Cn4c(=S)[nH]c5ccc(N6CCOCC6)cc5c4=O)cc3)CC2)cc1,-1.7,-8.1,44.7*,6.2,1.1,-2.4,44.8*
COc1cc(CNc2ccc(N3CCN(C(C)=O)CC3)cc2)ccc1OCc1ccc(F)cc1,4.2,11.0,45.1*,-0.2,/,-12.0,39.6
C1=C\CCC2(OCCO2)C2(CC/1)OCCO2,-1.9,/,/,2.4,/,2.9,/
CC(=O)Nc1ccc(S(=O)(=O)NC2=C(N3CCN(c4ccc(F)cc4)CC3)C(=O)c3ccccc3C2=O)cc1,-2.6,-11.8,58.6*,0.0,10.7,-11.8,73.5*
COc1ccc(/C=C/c2cc[n+](C(=O)Cc3ccccc3)cc2)cc1,-0.1,-1.0,45.1*,-6.2,-1.3,-0.2,28.2
COC(=O)c1sc(-c2ccccc2)cc1NC(C)=O,-0.9,-2.2,-23.2,-0.8,0.0,1.2,/
C#CCOCCOCCOCCNc1nc(N2CCN(C(=O)[C@H](CCCCN)n3cc([C@@H](N)C(C)CC)nn3)CC2)nc(N2CCN(C(=O)[C@H](Cc3cc4ccccc4[nH]3)n3cc([C@@H](N)C(C)CC)nn3)CC2)n1 (some centres not stated),-0.2,/,57.1*,1.3,-0.9,5.3,53.2*
O=C(C[C@@H]1C/C=C\C[C@H](Cc2ccc(F)cc2)C(=O)OC[C@H]2CCCN2C1=O)N[C@H](CO)Cc1ccccc1,-2.2,/,45.7*,-7.1,-1.6,3.7,42.7
COc1ccc(N2CCN(c3ncnc4c3[nH]c3ccccc34)CC2)cc1,0.4,-28.6,51.6*,1.9,27.9,-0.6,46.5*
CC(=O)c1ccc(N(CC(=O)NC2CCCCC2)C(=O)CNC(=O)c2ccco2)cc1,1.2,17.2,2.2,2.0,0.3,-4.8,/
COc1ccccc1CN1CCNC(=O)C1CC(=O)N(C)Cc1ccon1 (configuration not stated),0.3,-12.4,2.6,3.8,0.6,1.8,/
O=C(NCc1ccco1)c1ccc(F)c(S(=O)(=O)N2CCCCC2)c1,-1.3,2.8,61.0*,0.0,-0.5,5.9,6.6
O=C(c1ccc2c(=O)n3c(nc2c1)CCCCC3)N1CCN(C(c2ccccc2)c2ccccc2)CC1,3.2,9.9,20.7,6.6,9.8,17.9,/
